Active and inactive are the calls of the source. No cut-off for these calls is given here.
How the values were obtained:
[1] = Inhibition of bacterial MBP-fused NDM1 expressed in Escherichia coli BL21(DE3) ausing chromacef as substrate preincubated for 20 mins followed by substrate addition measured after 0.3 mins; design: species or system Bacteria
Method in brief: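 Preincubated 20 min, then 3 μM substrate (~3×KM) added. A442 followed ~0.3 min at 25 °C. Activity scaled to uninhibited (100%) and no-enzyme (0%) controls, fitted to a Hill-type equation.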

Bacteria [2] = assay: Inhibition of bacterial MBP-fused NDM1 expressed in Escherichia coli BL21(DE3) at 50 uM using chromacef as substrate preincubated for 10 mins followed by substrate addition measured after 20 mins by HTS assay relative to control
Method in brief: (§1)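 Colorimetric chromacef screen, final 50 mM HEPES, 2 mM CHAPS, pH 7.0. Substrate added at 3 μM (NDM-1, ~3×KM), 7.2 μM (IMP-1) or 16 μM (VIM-2). […] Percent inhibition calculated.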

[3] = molecular target: Metallo-beta-lactamase type 2 (Serratia marcescens) (UniProt P52699); assay: Inhibition of Serratia marcescens IMP1 expressed in Escherichia coli BL21(DE3) at 50 uM using chromacef as substrate preincubated for 10 mins followed by substrate addition measured after 20 mins by HTS assay relative to control; method in brief: as §1
Sequence of Metallo-beta-lactamase type 2 (Serratia marcescens) (P52699 19-246 limits assumed): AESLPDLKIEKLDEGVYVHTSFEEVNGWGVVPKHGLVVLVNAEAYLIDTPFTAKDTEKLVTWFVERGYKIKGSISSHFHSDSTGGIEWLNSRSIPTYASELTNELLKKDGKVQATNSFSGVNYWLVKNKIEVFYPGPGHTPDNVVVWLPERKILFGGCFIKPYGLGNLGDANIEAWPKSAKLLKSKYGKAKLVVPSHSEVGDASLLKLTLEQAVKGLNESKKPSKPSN

[4] = molecular target: Beta-lactamase VIM-2 (Pseudomonas aeruginosa) (UniProt Q9K2N0); assay: Inhibition of Pseudomonas aeruginosa VIM2 expressed in Escherichia coli BL21(DE3) at 50 uM using chromacef as substrate preincubated for 10 mins followed by substrate addition measured after 20 mins by HTS assay relative to control; method in brief: as §1
Bacteria [5] = assay: Binding affinity to bacterial CoCoNDM-1 expressed in Escherichia coli BL21(DE3) assessed as metal stripping at 1 to 2 equiv after 30 mins by UV-Visible spectroscopic method
Method in brief: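 Apo-NDM-1 at 300 μM in 50 mM HEPES, 150 mM NaCl, pH 6.8, loaded with 2 molar equiv CoCl2. […] Absorbance read 300–700 nm at 25 °C as difference spectra against buffer blank, normalized at 700 nm.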

Bacteria [6] = assay: Binding affinity to bacterial CoCoNDM-1 expressed in Escherichia coli BL21(DE3) assessed as CoCoNDM-1-compound ternary complex formation at 1 equiv by 1H […] spectroscopic method
[7] = Inhibition of bacterial MBP-fused NDM1 expressed in Escherichia coli BL21(DE3) ausing fluorocillin as substrate preincubated for 20 mins followed by substrate addition measured at 1 sec time interval for 25 mins by fluorescence assay; design: species or system Bacteria
Method in brief: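 NDM-1 pre-incubated 20 min with inhibitor (final 100 μM to 1 nM) in 50 mM HEPES pH 7.0 with 2 mM CHAPS. Reaction started with fluorocillin (final 87 nM, below KM), NDM-1 final 25 pM. Fluorescence read at λex/em 495/525 nm, 10 reads over ~25 min.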

Bacteria [8] = assay: Binding affinity to bacterial NDM-1 expressed in Escherichia coli BL21(DE3) assessed as Zn2+ stripping up to 128 uM after 30 mins by equilibrium dialysis method
Method in brief: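 NDM-1 (8 μM final) in 50 mM HEPES pH 7.5 mixed with compound at 0–128 μM for 30 min. Then dialyzed 4 h against metal-free 50 mM HEPES pH 7.5. Residual Zn(II) measured by ICP-AES at 213.856 nm.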

[9] = Metal chelating activity assessed as Co2+-compound complex formation at 1 equiv by 1H NMR spectroscopic method; format: functional
Method in brief: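 Apo-NDM-1 concentrated to ~1 mM and given 2 equivalents of CoCl2, in 50 mM HEPES, 150 mM NaCl, 10% D2O, pH 6.8. Compounds, from DMSO stocks of 50–100 mM, titrated in. 1H NMR spectra recorded at 292 K at 300.16 MHz.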

Bacteria [10] = assay: Inhibition of bacterial MBP-fused NDM1 expressed in Escherichia coli BL21(DE3) ausing fluorocillin as substrate preincubated for 20 mins followed by substrate addition measured at 1 sec time interval for 25 mins in presence of ZnSO4 by fluorescence assay
Beta-lactamase VIM-2 = Beta-lactamase VIM-2 (Pseudomonas aeruginosa, UniProt Q9K2N0); assay: Inhibition of Pseudomonas aeruginosa VIM2 expressed in Escherichia coli BL21(DE3) using fluorocillin as substrate preincubated for 10 mins followed by substrate addition measured after 20 mins by HTS assay
Bacteria [11] = assay: Binding affinity to bacterial CoCoNDM-1 expressed in Escherichia coli BL21(DE3) assessed as metal stripping at 1 to 2 equiv by 1H NMR spectroscopic method
Method in brief: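 Apo-NDM-1 concentrated to ~1 mM and loaded with 2 equiv CoCl2. Samples in 50 mM HEPES, 150 mM NaCl, 10% D2O, pH 6.8. Compounds from 50–100 mM DMSO stocks titrated in ~5 μL aliquots. 1H spectra recorded at 292 K, 300.16 MHz.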

Bacteria [12] = assay: Binding affinity to bacterial NDM-1 expressed in Escherichia coli BL21(DE3) assessed as intrinsic tryptophan fluorescence quenching up to 32 uM after 30 mins by luminescence spectrometric method relative to control
Method in brief: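 NDM-1 at 2 μM final in 50 mM HEPES pH 7.5 mixed with compound at 4–32 μM, incubated 30 min. Emission scanned 300–400 nm with excitation at 280 nm. Relative tryptophan fluorescence read at 348 nm, with buffer set to 0% and inhibitor-free NDM-1 to 100%. Control run with 2 μM L-tryptophan in place of enzyme.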

[13] = Inhibition of bacterial NDM1; design: species or system Bacteria
Method in brief: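 Chromogenic NDM-1 assay: enzyme (3 nM) pre-incubated 20 min with ~20 inhibitor concentrations in 50 mM HEPES, 1% DMSO, pH 7.0. Chromacef substrate 3 μM (~3×KM). Absorbance at 442 nm followed ~0.3 min at 25 °C.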

Question: For `O=C(O)c1cccc(C(=O)NCCc2ccccc2)n1`, which IC50 [1] is on record?
Answer: The IC50 was greater than 50 µM.

Question: For `O=C(O)c1cccc(C(=O)Nc2ccccc2)n1`, which IC50 [1] is on record?
Answer: The IC50 was greater than 50 µM.

Question: With `O=C(O)CNC(=O)c1cccc(C(=O)O)n1` as the compound, how does the IC50 [1] read?
Answer: The IC50 was 49 µM.

Question: Which results are given for `Oc1c(I)cc(Cl)c2cccnc12`?
Answer: inhibition (Bacteria [2]): > 60%; inhibition [3]: > 60%; inhibition [4]: > 60%

Question: For `O=C(O)c1cccc(C(=O)NCCc2cccs2)n1`, which IC50 [1] is on record?
Answer: The IC50 was greater than 50 µM.

Question: Which IC50 [1] does the source give for `O=C(O)c1cc(NCc2ccco2)cc(C(=O)O)n1` here?
Answer: Its IC50 is 4.9 µM.

Question: Which IC50 [1] does the source give for `O=C(O)c1cc(NCc2ccccc2)cc(C(=O)O)n1` here?
Answer: Its IC50 is 8.4 µM.

Question: With `O=C(O)c1cc(NCc2cccs2)cc(C(=O)O)n1` as the compound, how does the IC50 [1] read?
Answer: The IC50 was 5.2 µM.

Question: Which Activity (Bacteria [5]) does the source give for `O=C(O)c1cccc(C(=O)O)n1` [DIPICOLINIC ACID] here?
Answer: The Activity was “Active”.

Question: And the Activity (Bacteria [6])?
Answer: Its Activity is “Active”.

Question: And the IC50 [7]?
Answer: The IC50 was 0.41 µM.

Question: And the inhibition (Bacteria [2])?
Answer: The inhibition was greater than 60%.

Question: And the Activity (Bacteria [8])?
Answer: Its Activity is “Active”.

Question: And the IC50 [1]?
Answer: Its IC50 is 0.52 µM.

Question: And the Activity [9]?
Answer: Its Activity is “Active”.

Question: What about the inhibition (Bacteria [10]) of the same compound?
Answer: The inhibition was “inactive”.

Question: And the IC50 (Beta-lactamase VIM-2)?
Answer: Its IC50 is 1.66 µM.

Question: And the inhibition [3]?
Answer: Its inhibition is greater than 60%.

Question: What about the Activity (Bacteria [11]) of the same compound?
Answer: The Activity was “Active”.

Question: What about the inhibition [4] of the same compound?
Answer: The inhibition was greater than 60%.

Question: What about the Activity (Bacteria [12]) of the same compound?
Answer: Its Activity is 20%.

Question: With `O=C(O)c1cccc(C(=O)N2CCCCC2)n1` as the compound, how does the IC50 [1] read?
Answer: Its IC50 is greater than 50 µM.

Question: For `NCCNCc1ccc(C(=O)N[C@H]2Cc3cccc(C(=O)O)c3O[B-]2(O)O)cc1`, which IC50 [13] is on record?
Answer: Its IC50 is 0.004 µM.

Question: Which IC50 [1] does the source give for `O=C(O)c1cccc(C(=O)NCc2ccc3c(c2)OCO3)n1` here?
Answer: The IC50 was greater than 50 µM.

Question: For `CC(C)CNC(=O)c1cccc(C(=O)O)n1`, which IC50 [1] is on record?
Answer: The IC50 was greater than 50 µM.

Question: With `Nc1ccc(-c2cc(C(=O)O)nc(C(=O)O)c2)cc1` as the compound, how does the IC50 [7] read?
Answer: Its IC50 is 0.54 µM.

Question: What about the IC50 [1] of the same compound?
Answer: Its IC50 is 1.03 µM.

Question: Which IC50 [1] does the source give for `COc1ccc(NC(=O)c2cccc(C(=O)O)n2)cc1` here?
Answer: The IC50 was greater than 50 µM.

Question: With `COc1ccc(Nc2cc(C(=O)O)nc(C(=O)O)c2)cc1` as the compound, how does the IC50 [1] read?
Answer: Its IC50 is 4.5 µM.

Question: For `CN(C)c1cccc(-c2cc(C(=O)O)nc(C(=O)O)c2)c1`, which IC50 [7] is on record?
Answer: Its IC50 is 0.43 µM.

Question: What about the IC50 [1] of the same compound?
Answer: Its IC50 is 0.82 µM.

Question: What does the source list for `O=C(O)c1cc(-c2ccccc2O)cc(C(=O)O)n1`?
Answer: IC50 [7]: 0.13 µM; IC50 [1]: 0.52 µM

Question: With `COc1ccc(-c2cc(C(=O)O)nc(C(=O)O)c2)cc1` as the compound, how does the IC50 [7] read?
Answer: Its IC50 is 0.38 µM.

Question: And the IC50 [1]?
Answer: Its IC50 is 0.43 µM.

Question: With `c1ccc(C2=NCCS2)nc1` as the compound, how does the inhibition (Bacteria [2]) read?
Answer: Its inhibition is greater than 60%.

Question: What about the inhibition [3] of the same compound?
Answer: The inhibition was greater than 60%.

Question: What about the inhibition [4] of the same compound?
Answer: Its inhibition is greater than 60%.

Question: Which IC50 [1] does the source give for `O=C(O)c1cc(Nc2ccccc2)cc(C(=O)O)n1` here?
Answer: The IC50 was 3.4 µM.

Question: With `O=C(O)c1cc(-c2cccc(O)c2)cc(C(=O)O)n1` as the compound, how does the IC50 [7] read?
Answer: Its IC50 is 0.43 µM.

Question: And the IC50 [1]?
Answer: The IC50 was 0.6 µM.

Question: Which IC50 [13] does the source give for `N[C@@H](CN[C@@H](CN[C@@H](CC(=O)O)C(=O)O)C(=O)O)C(=O)O` here?
Answer: Its IC50 is 4 µM.

Question: With `COc1ccccc1-c1cc(C(=O)O)nc(C(=O)O)c1` as the compound, how does the IC50 [7] read?
Answer: Its IC50 is 0.5 µM.

Question: And the IC50 [1]?
Answer: The IC50 was 0.5 µM.

Question: With `O=C(O)c1cccc(C(=O)NCc2ccco2)n1` as the compound, how does the IC50 [1] read?
Answer: Its IC50 is greater than 50 µM.

Question: For `CC(C)NC(=O)c1cccc(C(=O)O)n1`, which IC50 [1] is on record?
Answer: The IC50 was greater than 50 µM.

From ChEMBL document CHEMBL4017500 (J Med Chem, 2017)
